Reference: ChEMBL document CHEMBL4393681, “The identification of naturally occurring labdane diterpenoid calcaratarin D as a potential anti-inflammatory agent” (Eur J Med Chem, 2019)
pIC50: −log10 of the molar value. Activity calls are given as the source filed them. No cut-off for these calls is given here.

What was measured:
[1] = target: RAC-alpha serine/threonine-protein kinase (Mus musculus) (UniProt P31750); assay: Inhibition of LPS-stimulated AKT phosphorylation in mouse RAW264.7 cells at 5 to 20 uM pretreated for 1 hr followed by LPS stimulation and measured after 4 hrs by Western blot analysis; format: cell-based
Procedure, shortened: (§1)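 RAW264.7 cells received compound (5–20 µM) or vehicle with LPS 25 ng/mL for 4 h. Phospho-ERK1/2, SAPK/JNK, p38 and Akt were immunoblotted against a GAPDH loading control. Akt phosphorylation was quantified by band intensity, mean ± SEM, n = 4, versus 0.02% DMSO cells.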

[2] = target: MAP kinase p38 (Mus musculus) (UniProt P47811+O08911+Q9WUI1+Q9Z1B7); assay: Inhibition of LPS-stimulated p38 MAPK phosphorylation in mouse RAW264.7 cells at 5 to 20 uM pretreated for 1 hr followed by LPS stimulation and measured after 4 hrs by Western blot analysis; format: cell-based; procedure, shortened: as §1
[3] = system: RAW264.7; assay: Inhibition of LPS-stimulated SAPK/JNK phosphorylation in mouse RAW264.7 cells at 5 to 20 uM pretreated for 1 hr followed by LPS stimulation and measured after 4 hrs by Western blot analysis; format: cell-based; procedure, shortened: as §1
[4] = target: Mitogen-activated protein kinase 1 and 3 (ERK2 and ERK1) (Mus musculus) (UniProt P63085+Q63844); assay: Inhibition of LPS-stimulated ERK1/2 phosphorylation in mouse RAW264.7 cells at 5 to 20 uM pretreated for 1 hr followed by LPS stimulation and measured after 4 hrs by Western blot analysis; format: cell-based; procedure, shortened: as §1
[5] = species: Mus musculus; assay: Inhibition of LPS-stimulated NFkappaB activation in mouse RAW blue cells assessed as reduction in SEAP protein expression at 0.1 to 20 uM pretreated for 1 hr followed by LPS stimulation and measured after 24 hrs by reporter gene assay; format: cell-based
Procedure, shortened: (§2)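 RAW-Blue NF-κB–SEAP reporter cells were pretreated for 1 h with compound (0.1–20 µM), dexamethasone 1 µM or DMSO vehicle, then given LPS 25 ng/mL for 24 h. SEAP activity in the supernatant was read with LPS-treated 0.02% DMSO cells set as 100%. Mean ± SEM, n = 4.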

[6] = system: RAW264.7; assay: Anti-inflammatory activity in mouse RAW264.7 cells assessed as inhibition of LPS-induced IL-6 production at 5 uM pretreated for 1 hr followed by LPS stimulation and measured after 18 hrs by ELISA relative to control; format: functional; parameters: scale not given: the % may be the effect or the level left
Procedure, shortened: (§3)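 DMSO stocks (100 mM) were tested at 0.1, 1, 5 and 20 µM on LPS-stimulated RAW264.7 cells, with dexamethasone 1 µM as positive control. Secreted TNF-α or IL-6 was normalized to the percentage of viable LPS-stimulated cells at each concentration. Mean of three separate experiments, each in triplicate.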

[7] = system: RAW264.7; assay: Anti-inflammatory activity in mouse RAW264.7 cells assessed as inhibition of LPS-induced MCP-1 mRNA expression pretreated for 1 hr followed by LPS stimulation and measured after 4 hrs by RT-PCR analysis; format: functional, cell-based
Procedure, shortened: (§4)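 RAW264.7 cells were exposed to compound (1, 5, 20 µM), dexamethasone 1 µM or 0.02% DMSO vehicle, then stimulated with LPS 25 ng/mL for 4 h. Total RNA was isolated and analysed by real-time PCR. mRNA was normalized to β-actin and expressed relative to unstimulated control cells. Mean ± SEM, n = 4.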

[8] = system: RAW264.7; assay: Anti-inflammatory activity in mouse RAW264.7 cells assessed as inhibition of LPS-induced TNF-alpha mRNA expression pretreated for 1 hr followed by LPS stimulation and measured after 4 hrs by RT-PCR analysis; format: functional, cell-based; procedure, shortened: as §4
[9] = target: Transcription factor p65 (Mus musculus) (UniProt Q04207); assay: Effect on p65 subunit NFkappaB phosphorylation in mouse RAW264.7 cells at 5 to 20 uM pretreated for 1 hr followed by LPS stimulation and measured after 4 hrs by Western blot analysis; format: cell-based
Procedure, shortened: (§5)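 Whole-cell lysates from RAW264.7 cells given compound (5–20 µM) or vehicle and LPS 25 ng/mL for 4 h. Phosphorylated and total p65 were immunoblotted and bands quantified densitometrically. Mean ± SEM, n = 4, compared with 0.02% DMSO cells.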

[10] = species: Mus musculus; assay: Inhibition of LPS-stimulated NFkappaB activation in mouse RAW blue cells assessed as reduction in SEAP protein expression pretreated for 1 hr followed by LPS stimulation and measured after 24 hrs by reporter gene assay; format: cell-based; procedure, shortened: as §2
[11] = system: RAW264.7; assay: Anti-inflammatory activity in mouse RAW264.7 cells assessed as inhibition of LPS-induced IL-1beta mRNA expression pretreated for 1 hr followed by LPS stimulation and measured after 4 hrs by RT-PCR analysis; format: functional, cell-based; procedure, shortened: as §4
[12] = system: RAW264.7; assay: Anti-inflammatory activity in mouse RAW264.7 cells assessed as inhibition of LPS-induced IL-6 production at 0.1 uM pretreated for 1 hr followed by LPS stimulation and measured after 18 hrs by ELISA relative to control; format: functional; parameters: scale not given: the % may be the effect or the level left; procedure, shortened: as §3
[13] = target: RAC-alpha serine/threonine-protein kinase (Mus musculus) (UniProt P31750); assay: Inhibition of LPS-stimulated AKT phosphorylation in mouse RAW264.7 cells pretreated for 1 hr followed by LPS stimulation and measured after 4 hrs by Western blot analysis; format: cell-based; procedure, shortened: as §1
[14] = system: RAW264.7; assay: Anti-inflammatory activity against mouse RAW264.7 cells assessed as inhibition of LPS-stimulated NO production pretreated for 1 hr followed by LPS stimulation and measured after 24 hrs by Griess reagent based assay; format: functional, cell-based
[15] = Cytotoxicity against mouse RAW264.7 cells assessed as cell viability at 20 uM incubated for 18 hrs by celltiter-glo luminescent assay relative to control; format: cell-based; settings: read-out: Activity
Procedure, shortened: (§6)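 Non-stimulated RAW264.7 cells were exposed to 0.1, 1, 5 and 20 µM compound from 100 mM DMSO stocks. Percent viability is the mean of three separate experiments with triplicate samples.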

[16] = system: RAW264.7; assay: Anti-inflammatory activity in mouse RAW264.7 cells assessed as inhibition of LPS-induced TNFalpha production at 5 uM pretreated for 1 hr followed by LPS stimulation and measured after 18 hrs by ELISA relative to control; format: functional; parameters: scale not given: the % may be the effect or the level left; procedure, shortened: as §3
[17] = Cytotoxicity against mouse RAW264.7 cells assessed as cell viability at 0.1 uM incubated for 18 hrs by celltiter-glo luminescent assay relative to control; format: cell-based; settings: read-out: Activity; procedure, shortened: as §6
[18] = Cytotoxicity against mouse RAW264.7 cells assessed as cell viability at 5 uM incubated for 18 hrs by celltiter-glo luminescent assay relative to control; format: cell-based; settings: read-out: Activity; procedure, shortened: as §6
[19] = system: RAW264.7; assay: Anti-inflammatory activity in mouse RAW264.7 cells assessed as inhibition of LPS-induced iNOS mRNA expression pretreated for 1 hr followed by LPS stimulation and measured after 4 hrs by RT-PCR analysis; format: functional, cell-based; procedure, shortened: as §4
[20] = system: RAW264.7; assay: Anti-inflammatory activity in mouse RAW264.7 cells assessed as inhibition of LPS-induced TNFalpha production at 20 uM pretreated for 1 hr followed by LPS stimulation and measured after 18 hrs by ELISA relative to control; format: functional; parameters: scale not given: the % may be the effect or the level left; procedure, shortened: as §3
[21] = system: RAW264.7; assay: Anti-inflammatory activity in mouse RAW264.7 cells assessed as inhibition of LPS-induced TNFalpha production at 0.1 uM pretreated for 1 hr followed by LPS stimulation and measured after 18 hrs by ELISA relative to control; format: functional; parameters: scale not given: the % may be the effect or the level left; procedure, shortened: as §3
[22] = target: Transcription factor p65 (Mus musculus) (UniProt Q04207); assay: Inhibition of LPS-stimulated NFkappaB activation in mouse RAW264.7 cells assessed as blockade of p65 NFkappaB nuclear translocation at 20 uM pretreated for 1 hr followed by LPS stimulation and measured after 4 hrs by Western blot analysis; format: cell-based
Procedure, shortened: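 After compound at 20 µM or vehicle with LPS 25 ng/mL for 4 h, cytoplasmic and nuclear fractions were blotted for p65. TBP (nuclear) and GAPDH (cytoplasmic) served as loading controls. Nuclear p65 was quantified by band intensity, mean ± SEM, n = 4.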

[23] = target: Transcription factor p65 (Mus musculus) (UniProt Q04207); assay: Effect on total p65 NFkappaB subunit protein level in mouse RAW264.7 cells at 5 to 20 uM pretreated for 1 hr followed by LPS stimulation and measured after 4 hrs by Western blot analysis; format: cell-based; procedure, shortened: as §5
[24] = system: RAW264.7; assay: Anti-inflammatory activity in mouse RAW264.7 cells assessed as inhibition of LPS-induced IL-6 production at 1 uM pretreated for 1 hr followed by LPS stimulation and measured after 18 hrs by ELISA relative to control; format: functional; parameters: scale not given: the % may be the effect or the level left; procedure, shortened: as §3
[25] = system: RAW264.7; assay: Anti-inflammatory activity in mouse RAW264.7 cells assessed as inhibition of LPS-induced TNFalpha production at 1 uM pretreated for 1 hr followed by LPS stimulation and measured after 18 hrs by ELISA relative to control; format: functional; parameters: scale not given: the % may be the effect or the level left; procedure, shortened: as §3
[26] = Cytotoxicity against mouse RAW264.7 cells assessed as cell viability at 1 uM incubated for 18 hrs by celltiter-glo luminescent assay relative to control; format: cell-based; settings: read-out: Activity; procedure, shortened: as §6
[27] = system: RAW264.7; assay: Anti-inflammatory activity in mouse RAW264.7 cells assessed as inhibition of LPS-induced IL-6 mRNA expression pretreated for 1 hr followed by LPS stimulation and measured after 4 hrs by RT-PCR analysis; format: functional, cell-based; procedure, shortened: as §4
[28] = system: RAW264.7; assay: Anti-inflammatory activity in mouse RAW264.7 cells assessed as inhibition of LPS-induced IL-6 production at 20 uM pretreated for 1 hr followed by LPS stimulation and measured after 18 hrs by ELISA relative to control; format: functional; parameters: scale not given: the % may be the effect or the level left; procedure, shortened: as §3

Sequence of Transcription factor p65 (Mus musculus) (Q04207 whole entry): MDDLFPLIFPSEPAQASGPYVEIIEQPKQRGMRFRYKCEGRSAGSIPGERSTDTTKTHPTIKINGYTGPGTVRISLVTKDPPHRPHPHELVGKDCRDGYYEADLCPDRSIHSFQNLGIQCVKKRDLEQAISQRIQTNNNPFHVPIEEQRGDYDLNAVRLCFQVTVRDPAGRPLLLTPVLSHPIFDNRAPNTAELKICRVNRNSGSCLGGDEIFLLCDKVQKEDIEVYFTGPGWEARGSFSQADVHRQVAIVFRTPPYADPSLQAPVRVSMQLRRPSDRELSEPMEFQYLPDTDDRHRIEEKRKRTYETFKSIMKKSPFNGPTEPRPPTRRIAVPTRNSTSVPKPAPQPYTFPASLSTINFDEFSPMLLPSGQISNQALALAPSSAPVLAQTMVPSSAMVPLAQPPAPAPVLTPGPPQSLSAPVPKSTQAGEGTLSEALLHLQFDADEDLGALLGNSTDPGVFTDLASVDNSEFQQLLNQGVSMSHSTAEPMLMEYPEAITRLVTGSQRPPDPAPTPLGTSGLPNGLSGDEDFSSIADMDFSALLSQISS
Sequence of Mitogen-activated protein kinase 1 and 3 (ERK2 and ERK1) (Mus musculus) (P63085 whole entry, looked up): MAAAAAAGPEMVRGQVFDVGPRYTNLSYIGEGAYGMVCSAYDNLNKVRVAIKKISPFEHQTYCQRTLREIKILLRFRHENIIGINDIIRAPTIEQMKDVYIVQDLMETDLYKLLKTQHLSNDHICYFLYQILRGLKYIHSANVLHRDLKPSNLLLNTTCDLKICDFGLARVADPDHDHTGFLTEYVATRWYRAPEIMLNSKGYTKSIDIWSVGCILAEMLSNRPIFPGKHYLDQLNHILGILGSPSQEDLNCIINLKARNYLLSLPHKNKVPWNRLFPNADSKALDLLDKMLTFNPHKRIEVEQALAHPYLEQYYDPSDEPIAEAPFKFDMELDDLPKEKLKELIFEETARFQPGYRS
Sequence of Mitogen-activated protein kinase 1 and 3 (ERK2 and ERK1) (Mus musculus) (Q63844 whole entry, looked up): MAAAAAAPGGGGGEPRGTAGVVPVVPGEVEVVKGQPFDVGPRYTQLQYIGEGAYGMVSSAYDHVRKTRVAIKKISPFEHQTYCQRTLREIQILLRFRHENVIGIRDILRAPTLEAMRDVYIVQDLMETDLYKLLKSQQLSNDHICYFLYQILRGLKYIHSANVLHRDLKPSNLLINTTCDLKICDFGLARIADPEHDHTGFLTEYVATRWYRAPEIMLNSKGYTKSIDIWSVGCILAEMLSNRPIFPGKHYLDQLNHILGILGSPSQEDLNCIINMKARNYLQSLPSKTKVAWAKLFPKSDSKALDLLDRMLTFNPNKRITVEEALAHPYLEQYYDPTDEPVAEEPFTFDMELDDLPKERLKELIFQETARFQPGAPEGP
Sequence of RAC-alpha serine/threonine-protein kinase (Mus musculus) (P31750 whole entry): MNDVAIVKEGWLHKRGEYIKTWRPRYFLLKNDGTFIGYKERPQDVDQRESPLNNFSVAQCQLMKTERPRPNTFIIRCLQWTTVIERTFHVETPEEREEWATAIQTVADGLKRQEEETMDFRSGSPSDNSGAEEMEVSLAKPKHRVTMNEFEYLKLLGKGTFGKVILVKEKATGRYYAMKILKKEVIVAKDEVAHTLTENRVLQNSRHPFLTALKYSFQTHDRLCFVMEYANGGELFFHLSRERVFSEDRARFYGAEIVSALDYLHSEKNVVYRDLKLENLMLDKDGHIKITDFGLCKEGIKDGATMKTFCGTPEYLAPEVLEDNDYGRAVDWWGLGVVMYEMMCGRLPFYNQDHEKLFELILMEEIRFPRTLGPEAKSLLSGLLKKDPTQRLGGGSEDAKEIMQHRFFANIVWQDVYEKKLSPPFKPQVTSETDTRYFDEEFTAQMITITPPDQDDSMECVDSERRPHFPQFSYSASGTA

C=C1CC[C@@H]2[C@](C)(CO)[C@H](O)CC[C@@]2(C)[C@@H]1C/C=C1/C(=O)OC[C@H]1O
inhibition [1]: Active
inhibition [2]: Active
inhibition [3]: Active
inhibition [4]: Active
inhibition [5]: inactive

C=C1CC[C@H]2C(C)(C)CCC[C@]2(C)[C@H]1C/C=C1/C(=O)OC[C@H]1O
Activity [6]: 40%
inhibition [7]: Dose-dependent effect
inhibition [8]: Dose-dependent effect
Activity [9]: inactive
inhibition [10]: Dose-dependent effect
inhibition [11]: Dose-dependent effect
Activity [12]: 99.2%
inhibition [13]: Dose-dependent effect
pIC50 [14]: 5.41
inhibition [14]: Dose-dependent effect
viability at 18 h, 20 µM [15]: 53.7%
Activity [16]: 19.2%
viability at 18 h, 0.1 µM [17]: 103%
viability at 18 h, 5 µM [18]: 82.7%
inhibition [19]: Dose-dependent effect
Activity [20]: 1.7%
Activity [21]: 99.3%
inhibition [22]: Active
Activity [23]: inactive
Activity [24]: 68.1%
Activity [25]: 63.4%
inhibition [2]: inactive
inhibition [3]: inactive
viability at 18 h, 1 µM [26]: 95.6%
inhibition [4]: inactive
inhibition [27]: Dose-dependent effect
Activity [28]: 10.8%

C=C1CC[C@H]2C(C)(C)CCC[C@]2(C)[C@H]1C/C=C1\C(=O)OC[C@H]1O
Activity [6]: 32.2%
Activity [12]: 100.7%
viability at 18 h, 20 µM [15]: 47.5%
Activity [16]: 17.5%
viability at 18 h, 0.1 µM [17]: 100%
viability at 18 h, 5 µM [18]: 81.7%
Activity [20]: 4.8%
Activity [21]: 98.7%
Activity [24]: 76.9%
Activity [25]: 71.6%
viability at 18 h, 1 µM [26]: 95.5%
Activity [28]: 10.1%

C=C1CC[C@H]2C(C)(C)CCC[C@]2(C)[C@H]1C/C=C1\CC(OCC)OC1=O (stereo partly specified)
Activity [6]: 95.9%
Activity [12]: 102.3%
viability at 18 h, 20 µM [15]: 96.3%
Activity [16]: 65.3%
viability at 18 h, 0.1 µM [17]: 102%
viability at 18 h, 5 µM [18]: 94.9%
Activity [20]: 48.1%
Activity [21]: 101.6%
Activity [24]: 100.3%
Activity [25]: 86.8%
viability at 18 h, 1 µM [26]: 100%
Activity [28]: 80.9%
